# Assay results from ChEMBL document CHEMBL1142314, “alpha- and beta-substituted phosphonate analogs of LPA as autotaxin inhibitors” (Bioorg Med Chem, 2008).
# Legend:
# Autotaxin (Homo sapiens) [1] = target: Autotaxin (Homo sapiens) (UniProt Q13822); assay: Inhibition of autotaxin assessed as residual enzyme activity at 1 uM relative to control
# In short: (§1)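 ATX activity measured with the compound present at 1 μM, 10 μM or 100 μM. Activity without compound served as the standard (100%), and results are reported as percent residual ATX activity.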
# Autotaxin (Homo sapiens) [2] = target: Autotaxin (Homo sapiens) (UniProt Q13822); assay: Inhibition of autotaxin assessed as residual enzyme activity at 100 uM relative to control; in short: as §1
# Autotaxin (Homo sapiens) [3] = target: Autotaxin (Homo sapiens) (UniProt Q13822); assay: Inhibition of autotaxin assessed as residual enzyme activity at 10 uM relative to control; in short: as §1
SMILES,Activity (Autotaxin (Homo sapiens) [1]) [%],Activity (Autotaxin (Homo sapiens) [2]) [%],Activity (Autotaxin (Homo sapiens) [3]) [%]
CCCCCCCCCCCCCCCC(=O)N[C@@H](Cc1ccc(OCc2ncc(C)c(OC)c2C)cc1)C[C@@H](O)P(=O)(O)O,71,53,70
CCCCCCCCCCCCCCCC(=O)N[C@@H](Cc1ccc(OCc2ncc(C)c(OC)c2C)cc1)C(F)CP(=O)(O)O (stereo not given in full),59,11,22
CCCCCCCCCCCCCCCC(=O)N[C@H](C(=O)CP(=O)(O)O)C(C)C,109,24,77
CCCCCCCCCCCCCCCC(=O)N1CCCC1C(O)CP(=O)(O)O (stereo not given),83,16,43
"CCCCCCCCCCCCCCCC(=O)N[C@@H](Cc1ccccc1)C(O)CP(=O)(O)O (single isomer, unassigned; diastereomer a)",88,70,70
"CCCCCCCCCCCCCCCC(=O)N[C@@H](CC(C)C)C(O)CP(=O)(O)O (single isomer, unassigned; diastereomer b)",93,52,64
CCCCCCCCCCCCCCCC(=O)N[C@@H](Cc1cn(Cc2ncc(C)c(OC)c2C)c2ccccc12)C(O)CP(=O)(O)O (mixture of isomers),64,13,28
CCCCCCCCCCCCCCCC(=O)N[C@@H](C)C(=O)CP(=O)(O)O,60,72,67
CCCCCCCCCCCCCCCC(=O)N[C@@H](C(C)C)C(O)CP(=O)(O)O (stereo in doubt; 32),72,23,78
CCCCCCCCCCCCCCCC(=O)N[C@@H](Cc1c[nH]c2ccccc12)C(=O)CP(=O)(O)O,91,28,70
"CCCCCCCCCCCCCCCC(=O)N[C@@H](CC(C)C)C(O)CP(=O)(O)O (single isomer, unassigned; diastereomer a)",68,23,53
CCCCCCCCCCCCCCCC(=O)N[C@@H](Cc1cn(Cc2ccccc2)c2ccccc12)C(O)CP(=O)(O)O (mixture of isomers),80,28,35

# Next, values leading:
Activity (Autotaxin (Homo sapiens) [1]) [%],Activity (Autotaxin (Homo sapiens) [2]) [%],Activity (Autotaxin (Homo sapiens) [3]) [%],SMILES
49,9,18,CCCCCCCCCCCCCCCC(=O)N1CCCC1C(=O)CP(=O)(O)O (stereo not given)
88,56,88,CCCCCCCCCCCCCCCC(=O)NCC(O)CP(=O)(O)O (stereo not given)
74,25,68,CCCCCCCCCCCCCCCC(=O)N[C@@H](Cc1ccc(OCc2ncc(C)c(OC)c2C)cc1)CC(F)P(=O)(O)O (mixture of isomers)
83,19,41,CCCCCCCCCCCCCCCC(=O)N[C@@H](COCc1ccccc1)C(O)CP(=O)(O)O (stereo in doubt; 45)
50,25,14,CCCCCCCCCCCCCCCC(=O)N[C@@H](C)C(O)CP(=O)(O)O (mixture of isomers)
92,67,99,CCCCCCCCCCCCCCCC(=O)N[C@@H](Cc1ccccc1)C(O)CP(=O)(O)O (stereo in doubt; 37)
115,13,57,"CCCCCCCCCCCCCCCC(=O)N[C@@H](C(C)C)C(O)CP(=O)(O)O (single isomer, unassigned; diastereomer a)"
73,87,68,CCCCCCCCCCCCCCCC(=O)N[C@@H](Cc1ccc(OCc2ncc(C)c(OC)c2C)cc1)C[C@H](O)P(=O)(O)O
78,61,46,"CCCCCCCCCCCCCCCC(=O)N[C@@H](COCc1ccccc1)C(O)CP(=O)(O)O (single isomer, unassigned; diastereomer b)"
89,25,48,CCCCCCCCCCCCCCCC(=O)N[C@@H](CC(C)C)C(=O)CP(=O)(O)O
79,76,95,CCCCCCCCCCCCCCCC(=O)NCC(=O)CP(=O)(O)O
88,25,51,"CCCCCCCCCCCCCCCC(=O)N[C@@H](Cc1c[nH]c2ccccc12)C(O)CP(=O)(O)O (single isomer, unassigned; diastereomer a)"
93,26,75,CCCCCCCCCCCCCCCC(=O)N[C@@H](Cc1c[nH]c2ccccc12)C(O)CP(=O)(O)O (stereo in doubt; 42)
